The text below walks through data of ChEMBL document CHEMBL1124931, “Fluoro carbocyclic nucleosides: synthesis and antiviral activity of 2'- and 6'-fluoro carbocyclic pyrimidine nucleosides including carbocyclic 1-(2-deoxy-2-fluoro-beta-D-arabinofuranosyl)-5-methyluracil and carbocyclic 1-(2-deoxy-2-fluoro-beta-D-arabinofuranosyl)-5-iodouracil” (1990).

Test [1] has as its system Vero. The test can be described thus: Cytotoxic effect on Vero cells was determined in mock infected cell monolayers incubated with the compound for 48 hr at 37 degree celsius. It is filed as functional, Chlorocebus sabaeus. Put shortly:
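Mock-infected confluent Vero monolayers exposed to compound for 48 h at 37 °C. Examined microscopically, with gross changes in cell staining, number or morphology scored. The cytotoxic dose is the level affecting 50% of the monolayer.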

Test [2] has as its system Vero. The test is described as follows: Antiherpes activity was measured in a plaque reduction assay in Vero cells, against HSV-2 strain 186. In kind it is functional. Conditions: Chlorocebus sabaeus, read-out: ID50 (the source's name). Put shortly: (§1)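 Confluent Vero monolayers infected with 30–40 PFU of HSV-1 (KOS) or HSV-2 (186). After 1 h adsorption at 37 °C, overlaid with maintenance medium containing 0.75% carboxymethylcellulose plus a range of compound concentrations. Incubated 2 further days at 37 °C, then fixed and stained and plaques counted. ID50 is the concentration giving 50% inhibition of plaque formation.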
(In a plaque reduction assay, fewer plaques than in the control indicate reduced infectivity or spread.)

The test system of test [3] is Vero. The test is described as follows: Antiherpes activity was measured in a plaque reduction assay in Vero cells, against HSV-1 strain KOS. It is filed as functional. The note with it: Chlorocebus sabaeus, read-out: ID50 (the source's name). Put shortly:
as §1

Converted amounts (≈) assume the structure as drawn.

Consider `Nc1ccn([C@@H]2C[C@H](CO)[C@@H](O)[C@H]2F)c(=O)n1`, for which, in the test with Vero [1], the Cytotoxicity was > 300 µg/mL. In addition, the IC50 was found to be 44 µg/mL (≈ 181 µM) in the test with Vero [2] and 18 µg/mL (≈ 74 µM) in the test with Vero [3].

In the case of `O=c1ccn(C2CC(O)C(CO)C2F)c(=O)[nH]1` (stereo not drawn), in the test on Vero [1], the Cytotoxicity was > 300 µg/mL. Moreover, the IC50 in the test with Vero [2] and with Vero [3] was > 300 µg/mL each time.

As to `Cc1cn(C2CC(CO)C(O)C2F)c(=O)[nH]c1=O` (stereo not drawn), the Cytotoxicity in the test with Vero [1] was > 100 µg/mL. Further, the IC50 in the test with Vero [2] and in the test on Vero [3] was > 100 µg/mL each time.

For `O=c1[nH]c(=O)n(C2CC(CO)C(O)C2F)cc1I` (stereo not drawn), in the test with Vero [1], the Cytotoxicity is > 100 µg/mL. Besides, the IC50 with Vero [2] was > 100 µg/mL; in the test on Vero [3], 11 µg/mL (≈ 29.7 µM).

For `O=c1[nH]c(=O)n([C@H]2C[C@H](O)[C@@H](CO)[C@H]2F)cc1I`, the Cytotoxicity with Vero [1] was > 300 µg/mL. The IC50 with Vero [2] and in the test with Vero [3] was > 300 µg/mL in each case.

Take `Nc1ccn([C@@H]2C[C@H](CO)[C@@H](O)[C@@H]2F)c(=O)n1`: the Cytotoxicity in the test on Vero [1] is > 100 µg/mL. For the same molecule, the IC50 in the test with Vero [2] is 82 µg/mL (≈ 337 µM); with Vero [3] it was 13 µg/mL (≈ 53.4 µM).

On to `O=c1[nH]c(=O)n([C@H]2C[C@H](O)[C@@H](CO)O2)cc1I` [IDOXURIDINE], for which the Cytotoxicity with Vero [1] is > 30 µg/mL. In addition, the IC50 with Vero [2] came to 0.9 µg/mL (≈ 2.54 µM); in the test with Vero [3], 0.1 µg/mL (≈ 0.282 µM).

With `O=c1[nH]c(=O)n([C@@H]2C[C@H](CO)[C@@H](O)C2)cc1I`, the Cytotoxicity with Vero [1] was determined as 300 µg/mL. For the same molecule, the IC50 was determined as 97 µg/mL (≈ 275 µM) in the test with Vero [2] and 0.07 µg/mL (≈ 0.199 µM) in the test with Vero [3].

In the case of `Cc1cn([C@@H]2O[C@H](CO)[C@@H](O)[C@@H]2F)c(=O)[nH]c1=O` [5-METHYL-2'-FLUOROARAURACIL], in the test with Vero [1], the Cytotoxicity is > 30 µg/mL. In addition, the IC50 in the test with Vero [2] and with Vero [3] was 0.05 µg/mL (≈ 0.192 µM) in each case.

As to `Cc1cn(C2CC(CO)C(O)C2(F)F)c(=O)[nH]c1=O` (stereo not drawn), in the test on Vero [1], the Cytotoxicity is > 100 µg/mL. The IC50 with Vero [2] and in the test on Vero [3] was > 100 µg/mL in each case.

In the case of `O=c1[nH]c(=O)n([C@H]2C[C@H](O)[C@@H](CO)[C@@H]2F)cc1I`, the Cytotoxicity in the test with Vero [1] was > 300 µg/mL. The IC50 in the test with Vero [2] and in the test on Vero [3] was > 300 µg/mL each time.
